Test [1] relates to PC-3. The experiment in a line: Cytotoxicity against human PC3 cells assessed as decrease in cell viability at 100 uM after 48 hrs. In kind it is functional, cell-based. An outline of the steps:
(§1)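 Cell viability measured in triplicate after 48 h exposure to a single 100 μM concentration. Actinomycin D served as the positive control.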

For test [2], the system named is A549. The test is described as follows: Cytotoxicity against human A549 cells assessed as decrease in cell viability at 100 uM after 48 hrs. In kind it is functional, cell-based. An outline of the steps:
as §1

In a further test the test system is Staphylococcus aureus. The experiment in a line: Antibacterial activity against Staphylococcus aureus ATCC 6538 after 16 to 48 hrs. In kind it is functional. The method in brief:
(§2)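 Bacterial MIC assay run in triplicate and read after 16−48 h incubation. Kanamycin and ampicillin served as positive controls.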

In another test the test system is Micrococcus luteus. The experiment in a line: Antibacterial activity against Micrococcus luteus NRRL B-287 after 16 to 48 hrs. Type of test: functional. An outline of the steps:
as §2

Another test concerns Bacillus spizizenii. The test is described as follows: Antibacterial activity against Bacillus subtilis ATCC 6633 after 16 to 48 hrs. Type of test: functional. The method in brief: as §2
In a further test the test system is Mycolicibacterium aurum. The test is described as follows: Antimycobacterial activity against Mycobacterium aurum ATCC 23366 after 16 to 48 hrs. In kind it is functional. The method in brief: as §2
The subject of test [3] is A549. The experiment in a line: Cytotoxicity against human A549 cells assessed as decrease in cell viability after 48 hrs. In kind it is functional, cell-based. To be noted: A549, 48 h. The method in brief: (§3)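 Human cancer cell line viability assay run in triplicate with 48 h compound exposure. IC50 derived from viability data. Actinomycin D served as the positive control.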

Test [4] concerns PC-3. The experiment in a line: Cytotoxicity against human PC3 cells assessed as decrease in cell viability after 48 hrs. The conditions noted are these: PC-3, 48 h. Type of test: functional, cell-based. An outline of the steps:
as §3

Values after ≈ are worked out from the molar mass of the structure shown. Active and inactive are the calls of the source.

The values below come from ChEMBL document CHEMBL4266053, “Puromycins B-E, Naturally Occurring Amino-Nucleosides Produced by the Himalayan Isolate Streptomyces sp. PU-14G” (J Nat Prod, 2018).

For orientation: MIC means the smallest concentration in the dilution series that meets the test's criterion for growth inhibition. Higher therefore signals a need for much substance. A word on the IC50: it is the point on the concentration scale where inhibition reaches its midpoint.

On to `COc1ccc(C[C@H](O)C(=O)N[C@H]2[C@@H](O)[C@H](n3cnc4c(N(C)C)ncnc43)O[C@@H]2CO)cc1`, for which the result in the test with PC-3 [1] and with A549 [2] was Active.
As to `CC(=O)N[C@@H](CC(C)C)C(=O)N[C@H]1[C@@H](O)[C@H](n2cnc3c(N(C)C)ncnc32)O[C@@H]1CO`, the outcome with PC-3 [1] and with A549 [2] was Active.
For the molecule `COc1ccc(C[C@H](NC(C)=O)C(=O)N[C@H]2[C@@H](O)[C@H](n3cnc4c(N(C)C)ncnc43)O[C@@H]2CO)cc1`, the outcome in the test on PC-3 [1] and in the test with A549 [2] was Active.
In the case of `CC(=O)N[C@H]1[C@@H](O)[C@H](n2cnc3c(N(C)C)ncnc32)O[C@@H]1CO`, the result in the test with PC-3 [1] and in the test with A549 [2] was Active.
On to `COc1ccc(C[C@H](N)C(=O)N[C@H]2[C@@H](O)[C@H](n3cnc4c(N(C)C)ncnc43)O[C@@H]2CO)cc1` [PUROMYCIN], for which the MIC with Staphylococcus aureus, in the test with Micrococcus luteus, against Bacillus spizizenii and against Mycolicibacterium aurum was 4 to 30 µM (≈ 1.89 to 14.1 µg/mL) each time. The IC50 with A549 [3] and in the test on PC-3 [4] was 0.3 µM in each case.
